Assay outcomes (PubChem BioAssay)
PglD DTNB – PglD (C. jejuni) enzyme inhibition | purified PglD enzyme, DTNB colorimetric CoA detection | inhibition, % at 12.5 µM | AID 602405 | 360,000 tested, 0.098% active; in the data active means inhibition above about 16%, passing the limit was not always enough
Vif imaging – inhibitors of HIV Vif. inhibition, % at 7.49 µM. 340,000 tested, 0.35% active. HEK293T cells, Vif self-association by quenched fluorescence, imaging, 24 h; in the data active means inhibition above about 50%, passing the limit was not always enough
FGF22 binding – binders of recombinant human FGF22 by thermal shift. Q9HCT0. SYPRO orange fluorescence; percent of sucrose octasulfate shift, DMSO zero. activity (Tm shift, normalised), % at 9.99 µM. 340,000 tested, 1.5% active;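 active means mean Tm shift, scaled 0 neutral to 100 positive control, at about 1.3% or above, every replicate too, limit read from the data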
Target sequence (Q9HCT0 whole entry, looked up): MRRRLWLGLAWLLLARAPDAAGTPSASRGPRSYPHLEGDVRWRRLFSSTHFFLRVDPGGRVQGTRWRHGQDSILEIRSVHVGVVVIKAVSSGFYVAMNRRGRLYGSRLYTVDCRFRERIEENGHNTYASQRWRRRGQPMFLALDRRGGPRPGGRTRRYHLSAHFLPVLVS
Cneo AK release – causes C. neoformans cell lysis; 360,000 tested, 0.2% active; lysis activity, % at 15 µM; adenylate kinase release luminescence, 4 h; normalised: neutral wells 0, clomiphene wells 100;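 active means mean lysis activity across replicates of at least 80%, whatever share of replicates individually reach that level; inactive means mean lysis activity below 80%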
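Test system: log-phase Cryptococcus neoformans yeast cells. Input: 5 × 10^6 yeast cells/mL. Medium: fresh YPD growth medium. Doses: single dose. Incubation: static 4 h at 37 °C with compound, 1 h detection. Measured by: luminescent adenylate kinase detection reagent. Read-out: signal increase indicating cell lysis. Benchmarks: Clomiphene.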
PGC1a acetyl inh – lowers PGC1a acetylation signal in U2OS cells; AID 651687; inhibition, % at 15.6 µM; AlphaScreen anti-acetyl-lysine; with virally co-expressed GCN5 acetyltransferase; 350,000 tested, 0.17% active;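 active means every replicate shows inhibition of at least 40%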
rRNA inh HTS – inhibitors of bacterial rRNA selective over humanized ribosomes | GFP signal change (wild-type ribosome), % (test concentration not listed) | E. coli WT GFP vs humanized-ribosome RFP mutants, fluorescence, 24 h; stronger effect = lower value; DMSO median 0, no signal -100 | AID 720706 | 350,000 tested, 1.6% active;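 active means significant combined selectivity score with lowered wild-type GFP, culture density cut under 30%, mutant RFP and density less affected; inactive means any of these conditions unmet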
A number is an active result; 0 = inactive; - = no result given. Only some compounds are listed: those with a hit (about 2.9% of all), similar ones and a draw of the others.

SMILES | PglD DTNB | Vif imaging | FGF22 binding | Cneo AK release | PGC1a acetyl inh | rRNA inh HTS
COc1ccc(OCCNC2CCCC2)cc1 | - | 0 | 0 | - | - | 0
CCn1c(SCC(=O)NCC2CCCO2)nnc1-c1ccc(Cl)cc1 (stereo not given) | 0 | 54 | 0 | 0 | 0 | 0
C[C@@H]1CN([C@@H](C)CO)C(=O)CCCn2cc(nn2)CO[C@@H]1CN(C)C(=O)NC1CCCC1 | 0 | - | 0 | 117 | 0 | 0
CCOC(=O)Cc1nnc(NC(=O)CSc2ccccc2)s1 | 0 | 0 | - | 0 | 0 | -
CCN1[C@H](C(=O)OC)[C@@H](CO)[C@@H]2Cn3c(ccc(-c4cccc(C(=O)N(C)C)c4)c3=O)[C@@H]21 | 0 | - | 0 | 0 | - | 0
N#Cc1ccc(CO/N=C/c2ccccc2)cc1 | - | 0 | 44 | - | 0 | 0
O=C(C[N+]1(CC#Cc2ccccc2)CCOCC1)c1ccc(Cl)cc1 | - | 0 | 0 | - | 0 | -23.8
Cc1cccc(OCCC(=O)N(C)CC(=O)Nc2cccc3ccccc23)c1 | 0 | 0 | 0 | 0 | - | -20
Cc1ccccc1N1C(=O)C(Cc2ccc(F)cc2)S/C1=C(\C#N)C(N)=O (stereo not given) | 0 | 0 | 0 | 0 | 0 | -31
N#Cc1ccc(-c2nc3ccc(Br)cn3c2Cc2ccccc2C(F)(F)F)cc1 | 0 | - | 0 | 0 | 0 | 0
C[C@@H]1CN([C@H](C)CO)C(=O)Cc2cc(NC(=O)C3CCCCC3)ccc2O[C@@H]1CN(C)S(=O)(=O)c1ccccc1 | 0 | - | 0 | 0 | 0 | 0
O=C(Nc1ccc(Cl)c(Cl)c1)N[C@H]1CC[C@H](CCn2cc(C3CCCCC3)nn2)O[C@@H]1CO | 0 | - | 0 | 0 | 0 | 0
O=C(O)c1cc([N+](=O)[O-])ccc1Nc1ccccc1 | 0 | 0 | 0 | 0 | 0 | -34
O=C1CC(c2ccccc2)Oc2cc(O)cc(O)c21 (stereo not given) | 0 | 0 | 0 | 0 | 0 | -
COc1ccc(C(=O)NCC(=O)N2CC=C(c3ccccc3)CC2)cc1OC | 0 | 0 | 0 | 0 | 0 | 0
COC(CNC(=O)c1ccc2nc(-c3cccs3)c(-c3cccs3)nc2c1)OC | 0 | 0 | 0 | 0 | - | -22
Cc1noc(C)c1S(=O)(=O)N(C)C[C@@H]1Oc2ccc(NC(=O)Nc3ccc(C(F)(F)F)cc3)cc2CC(=O)N([C@H](C)CO)C[C@H]1C | 0 | - | 0 | 0 | 0 | 0
COCc1cn(CC[C@H]2CC[C@H](NC(=O)Nc3ccc(Cl)cc3)[C@H](CO)O2)nn1 | 0 | - | 0 | 0 | 0 | 0
COc1ccc(/C=N/Nc2nncn2N)cc1Br | 0 | 0 | 0 | 0 | 69 | 0
CN(C(=O)c1ccc(NC(=O)Cc2cccc(NC(=O)C3CCN(C(=O)CCc4ccccc4)CC3)c2)cc1)C1CC1 | - | - | 0 | - | - | 0
CCc1cc(=O)oc2cc(OC(C)C(=O)NCc3ccccn3)ccc12 (stereo not given) | 0 | 58 | 0 | 0 | 0 | 0
COc1ccc(N(C)S(=O)(=O)c2cccc(C(=O)Nc3ccc4c(c3)OCCO4)c2)cc1 | - | 0 | 43 | - | 0 | 0
COc1ccc(S(=O)(=O)Nc2ccc3c(c2)CC(=O)N([C@H](C)CO)C[C@@H](C)[C@@H](CN(C)Cc2ccc(Oc4ccccc4)cc2)O3)cc1 | 0 | - | 0 | 0 | 0 | 0
Cc1nnc2ccc(-c3ccc(NS(=O)(=O)c4ccc(F)cc4F)cc3)nn12 | 0 | 70.9 | 0 | 0 | - | 0
COc1ccc(NC(=O)CN(C)C(=O)CSc2ccc(Br)cc2)cc1 | 0 | 0 | 0 | 0 | - | -30
SMILES | PglD DTNB | Vif imaging | FGF22 binding | Cneo AK release | PGC1a acetyl inh | rRNA inh HTS
COCC(=O)NC[C@@H]1N[C@@H](CO)[C@H]1c1ccc(C2=CCCC2)cc1 | 0 | - | - | 93 | 0 | 0
CCOc1ccc(OCC)c(NC(=O)CSc2nc3ccccc3c(=O)n2C)c1 | 0 | 0 | - | 0 | 0 | -
C/C(=N\NC(=O)CSc1nc2ccccc2s1)c1cccnc1 | - | 0 | 0 | - | - | -21
O=C(NCc1ccco1)c1ccc(S(=O)(=O)N2CCCCC2)cc1 | - | 0 | 44 | - | - | 0
COc1ccc(CN(C)C[C@H]2Oc3c(NS(=O)(=O)c4c(C)noc4C)cccc3C(=O)N([C@H](C)CO)C[C@H]2C)cc1 | 0 | - | 0 | 0 | 0 | 0
C[C@H]1CN(C)C(=O)c2cc(N)ccc2O[C@@H]1CN(C)C(=O)OC(C)(C)C | - | - | - | - | - | 0
C[C@@H]1CN([C@H](C)CO)C(=O)c2c(c3ccccc3n2C)-c2ccccc2CO[C@@H]1CN(C)CC1CCCCC1 | - | - | 0 | - | 0 | 0
